Data from ChEMBL document CHEMBL3085705, “Design, chemical synthesis of 3-(9H-fluoren-9-yl)pyrrolidine-2,5-dione derivatives and biological activity against enoyl-ACP reductase (InhA) and Mycobacterium tuberculosis” (2013).

Experiments:
Format in all cases: functional
[1] = tested on: Mycobacterium tuberculosis; assay: Antimicrobial activity against streptomycin, isoniazid, rifampicin, ethambutol, pyrazinamide and ethionammide-resistant Mycobacterium tuberculosis clinical isolate by two-fold serial dilution method
Method in brief: (§1)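 Compounds dissolved in DMSO. Single colony grown in Middlebrook 7H9 with 0.05% Tween 80 and 10% OADC at 37 °C, no shaking, to ~10^8 CFU/mL (OD600 0.8–1.0). Diluted to ~10^7 CFU/mL; 1 μL streaked onto 7H11 agar (0.5% glycerol, 10% OADC) with two-fold serial compound dilutions. MIC is the lowest concentration inhibiting growth. Repeated three times.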

[2] = tested on: Mycobacterium tuberculosis; assay: Antimicrobial activity against streptomycin, isoniazid, rifampicin and ethambutol-resistant Mycobacterium tuberculosis clinical isolate by two-fold serial dilution method; method in brief: as §1
[3] = tested on: Mycobacterium tuberculosis; assay: Antimicrobial activity against streptomycin, isoniazid, rifampicin, ethambutol, pyrazinamide, ethionammide and capreomicinl-resistant Mycobacterium tuberculosis clinical isolate by two-fold serial dilution method; method in brief: as §1

Measured: MIC

O=C(CC(C(=O)O)C1c2ccccc2-c2ccccc21)Nc1cc(Cl)cc(Cl)c1 (stereo not drawn)
4.7 µM: all assays above
